Assay results from different studies.
Protocols differ between the studies behind these lines.
Effect on: enzyme activity
Mode: inhibitor
DYRK1B: Dual specificity tyrosine-phosphorylation-regulated kinase 1B (DYRK1B, Homo sapiens, UniProt Q9Y463)
NUAK1: NUAK family SNF1-like kinase 1 (NUAK1, Homo sapiens, UniProt O60285)
Rock2: Rho-associated protein kinase 2 (Rock2, Rattus norvegicus, UniProt Q62868)

Structure (SMILES) | target | test | conditions | remaining activity [%]
COc1cccc(Nc2nc3cc(C(=O)O)ccc3c3cnccc23)c1 | DYRK1B | radiometric | 1 µM | 35
Cc1nn(CC(F)(F)F)cc1Nc1ncc(C2CC2)c(NCCCNC(=O)C2CCC2)n1 | NUAK1 | radiometric | 1 µM | 82
CCCOc1ccc(OC)c(F)c1C(=O)c1ccc(C(=O)N[C@@H]2CNC[C@H]2NC(=O)c2ccc3[nH]ncc3c2)cc1 | Rock2 |  | 10 µM | -1
COc1cccc(CCNc2nc3cc(C(=O)O)ccc3c3cncnc23)c1 | Dual specificity tyrosine-phosphorylation-regulated kinase 3 (DYRK3, Homo sapiens, UniProt O43781) | radiometric | 1 µM | 28
O=C(NCCCNc1nc(Nc2cccc(NC(=O)N3CCCC3)c2)ncc1Br)C1CCC1 | Inhibitor of nuclear factor kappa-B kinase subunit epsilon (IKBKE, Homo sapiens, UniProt Q14164) | radiometric | 1 µM | -2
Cc1cnc(NC2CCOCC2)nc1-n1cnc(C(=O)NC(CN)c2cc(F)cc(Cl)c2)c1 (stereo not drawn) | Rock2 | radiometric | 1 µM | 25
Cc1ccc(C(=O)Nc2ccc(CN3CCN(C)CC3)c(C(F)(F)F)c2)cc1C#Cc1cnc2cccnn12 | Mitogen-activated protein kinase kinase kinase 15 (MAP3K15, Homo sapiens, UniProt Q6ZN16) |  | 23.5 nM | 67
O=C(O)c1ccc2c(c1)nc(NCCc1cccc(Cl)c1)c1ccncc12 | DYRK1B | radiometric | 1 µM | 112
Cc1nn(CC(F)(F)F)cc1Nc1ncc(C2CC2)c(NCc2ccc(S(N)(=O)=O)cc2)n1 | NUAK1 | radiometric | 1 µM | 97
